According to publication PMC6469399 (Chemistry (Weinheim an der Bergstrasse, Germany), 2019):

Key:
F508del-CFTR [1] = target: T1, F508del-CFTR (Homo sapiens, UniProt P13569, DEL508-508); test: TECC; type: cell-based; conditions: F508del CFBE41o- cells; % activity of the 3 μM VX-809 response
Summary of the method: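 F508del CFBE41o- monolayers were pre-incubated 24 h with a range of test-compound concentrations, with DMSO as vehicle and 3 μM VX-809 as positive control in every experiment. Equivalent current (ΔIeq) was recorded as AUC after forskolin (10 μM) + VX-770 (1 μM) stimulation, then CFTRinh-172 (20 μM) inhibition. Response is expressed as % of VX-809 response; n = 3–5; two-way ANOVA with Tukey test versus vehicle.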

[2] = Metabolic stability in human hepatic microsomes; type: in vitro ADME
G551D-CFTR [3] = target: T2, G551D-CFTR (Homo sapiens, UniProt P13569, G551D); test: Ussing chamber potentiation assay, Fischer Rat Thyroid; type: cell-based
WT-CFTR [4] = target: T3, WT-CFTR (Homo sapiens, UniProt P13569); test: Patch clamp analysis, macroscopic currents in excised inside-out patch; type: biochemical
F508del-CFTR [5] = target: T1, F508del-CFTR; type: cell-based
G551D-CFTR [6] = target: T2, G551D-CFTR; test: Ussing chamber potentiation assay, G551D CFBE41o- monolayers; type: cell-based
WT-CFTR [7] = target: T3, WT-CFTR; test: Ussing chamber potentiation assay, WT CFBE41o- monolayers; type: cell-based

For `COc1ccc(C2(C(=O)Nc3ccc(C)c(-c4cccc(C(=O)O)c4)n3)CC2)cc1` [compound 33], the “Maximal Response” value (F508del-CFTR [1]) was 49.9%.
With `CC(C)(C)c1cc(C(C)(C)C)c(NC(=O)c2c[nH]c3ccccc3c2=O)cc1O` [VX-770, Ivacaftor] the “CLHEP, predicted hepatic clearance, human” value ([2]; calculated from CLINT, human) was 14.4 mL min^−1 kg ^−1, the “CLINT, intrinsic clearance in human hepatic microsomes” value ([2]; human hepatic microsomes) was 45.6 mL min^−1 kg ^−1 and the EC50 (G551D-CFTR [3]) was 0.428 ± 0.167 µM. For the same molecule, the “Maximal Response G551D FRT” value (G551D-CFTR [3]; G551D FRT cells, % activity of the VX-770 response, Inactive = no statistically significant response above DMSO vehicle) was 100.0%, the EC50 (WT-CFTR [4]) was 0.0013 ± 0.0003 µM and the “increase of current at lowest dose tested” value (WT-CFTR [4]; WT-CFTR patch clamp, 0.2 nM) was ~ 12%. The EC50 (F508del-CFTR [5]) was 1.89 ± 1.39 µM, the EC50 (G551D-CFTR [6]) was 0.0777 ± 0.0272 µM and the “Maximal Response G551D CFBE” value (G551D-CFTR [6]; G551D CFBE41o-, % activity of the VX-770 response, Inactive = no statistically significant response above DMSO vehicle) was 100.0%. The EC50 (WT-CFTR [7]) was 0.0365 ± 0.0213 µM and the “Maximal Response WT CFBE” value (WT-CFTR [7]; WT CFBE41o-, % activity of the VX-770 response, Inactive = no statistically significant response above DMSO vehicle) was 100.0%.
